This note sets out measurements from ChEMBL document CHEMBL2331476, “A novel semisynthetic flavonoid 7-O-galloyltaxifolin upregulates heme oxygenase-1 in RAW264.7 cells via MAPK/Nrf2 pathway” (J Med Chem, 2013).

The target in series [1] is T1, Nuclear factor erythroid 2-related factor 2 (Mus musculus) (UniProt Q60795).
T1 sequence (whole entry): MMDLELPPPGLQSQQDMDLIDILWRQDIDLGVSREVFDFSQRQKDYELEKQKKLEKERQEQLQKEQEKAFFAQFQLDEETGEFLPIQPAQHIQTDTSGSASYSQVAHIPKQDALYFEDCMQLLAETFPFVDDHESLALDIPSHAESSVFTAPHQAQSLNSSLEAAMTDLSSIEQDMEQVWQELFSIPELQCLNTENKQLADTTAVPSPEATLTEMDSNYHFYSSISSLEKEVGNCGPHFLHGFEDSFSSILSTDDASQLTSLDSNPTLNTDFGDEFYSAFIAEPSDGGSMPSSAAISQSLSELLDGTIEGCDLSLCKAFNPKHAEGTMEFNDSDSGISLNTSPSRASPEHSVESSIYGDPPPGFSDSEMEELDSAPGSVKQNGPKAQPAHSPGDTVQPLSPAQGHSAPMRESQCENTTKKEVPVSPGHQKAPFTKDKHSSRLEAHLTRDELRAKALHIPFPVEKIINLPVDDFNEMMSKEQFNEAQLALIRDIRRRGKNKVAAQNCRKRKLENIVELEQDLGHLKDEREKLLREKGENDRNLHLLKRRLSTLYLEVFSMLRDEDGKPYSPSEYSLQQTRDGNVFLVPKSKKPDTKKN
In words: Activation of Nrf2 in mouse RAW264.7 cells assessed as upregulation of HO1 protein expression at 50 uM after 1 to 6 hr by Western blotting analysis. The series is classed as cell-based. The note with it: TDE = time-dependent effect. A digest of the protocol:
(§1)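 HO-1 protein in whole-cell lysates (20 μg/lane) of serum-starved RAW264.7 cells after 6 h at 10-50 μM or 50 μM for 1-6 h in serum-free medium, 0.1% DMSO control. Chemiluminescent Western blot; HO-1 densitometry normalized to actin, mean of three experiments.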
Background: A western blot detects proteins with antibodies after separation by electrophoresis.

The target of series [2] is T1, Nuclear factor erythroid 2-related factor 2 (Mus musculus). In words: Activation of Nrf2 in mouse RAW264.7 cells assessed as upregulation of Hmox1 gene expression at 10 to 50 uM after 6 hrs by real-time PCR analysis relative to GAPDH mRNA expression. The series is classed as cell-based. A digest of the protocol: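 RAW264.7 cells treated 6 h in serum-free medium, 0.1% DMSO control. Total RNA (2 μg) reverse transcribed; TaqMan qPCR for Hmox1 and Gapdh, 40 cycles. Relative expression by 2^−ΔΔCT, normalized to Gapdh; mean ± SD of three experiments.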
(In general: In qPCR the cycle at which signal appears reflects the starting amount.)

In series [3] the test system is RAW264.7. The series can be described thus: Drug uptake in mouse RAW264.7 cells measured per 10^6 cells at 50 uM after 3 hrs. The series is classed as ADME, cell-based. The note with it: raw264.7, 3 h. In outline: (§2)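 Cells given 50 μM for up to 6 h, then scraped, washed twice in PBS and sonicated in methanol with 5% acetic acid. Supernatant analysed by UPLC on a phenyl column (water/1% acetic acid/methanol to methanol gradient, 35 °C) with negative ESI-QqTOF MS. Contents expressed as nmol per 10⁶ cells.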

Series [4] in a line: Drug metabolism in culture medium assessed as 7-O-galloylquercetin level. The series is classed as physicochemical. A digest of the protocol: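 Compound incubated in culture medium without cells. Medium aliquots diluted 1:1 in methanol with 5% acetic acid, centrifuged, and analysed by phenyl-column UPLC with negative-mode ESI-QqTOF MS.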
Series [5] concerns the target T1, Nuclear factor erythroid 2-related factor 2 (Mus musculus). In words: Activation of Nrf2 in mouse RAW264.7 cells assessed as upregulation of HO1 protein expression at 50 uM after 1 hrs by Western blotting analysis relative to untreated control. The series is classed as cell-based. In outline:
as §1

In series [6] the test system is RAW264.7. The series can be described thus: Drug uptake in mouse RAW264.7 cells at 50 uM after 10 mins. It counts as ADME, cell-based. To be noted: raw264.7, 10 min. In outline: as §2
Series [7] has as its system RAW264.7. In words: Induction of ROS generation in mouse RAW264.7 cells at 50 uM after 2 hrs by flow cytometric analysis. The series is classed as functional. In outline: (§3)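 Serum-starved RAW264.7 cells treated 2 h at 10-50 μM; 100 μM TBHP for 30 min as positive control. Medium replaced, cells loaded with 10 μM carboxy-H₂DCFDA for 15 min at 37 °C. Flow cytometry (488 nm excitation, 525 nm emission, 10,000 events) gave percentage of cells with raised ROS; mean ± SD of three experiments.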
On the technique in general: In flow cytometry, cells or beads pass a laser one at a time.

Series [8] concerns the target T1, Nuclear factor erythroid 2-related factor 2 (Mus musculus). The series can be described thus: Activation of Nrf2 in mouse RAW264.7 cells assessed as nuclear accumulation at 25 uM after 3 hrs by Western blotting analysis. It counts as cell-based. A digest of the protocol:
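Serum-starved RAW264.7 cells treated 30 min to 3 h (10-50 μM for 3 h, or 50 μM time course); 0.1% DMSO control, 50 μM quercetin positive control. Cytosolic fraction from hypotonic HEPES pH 7.9 buffer with 0.1% NP-40; nuclear fraction by 420 mM NaCl extraction. 30 μg/lane blotted for Nrf2 and actin; Nrf2/actin densitometry, mean of three experiments.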

Series [9] addresses Mitogen-activated protein kinase 1 (Mus musculus) (UniProt P63085). The series can be described thus: Activation of ERK2 in mouse RAW264.7 cells assessed as phosphorylation at Thr185/Tyr187 at 50 uM after 30 mins by Western blotting analysis. The series is classed as cell-based. A digest of the protocol:
(§4)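 RAW264.7 cells (passage 5-25) seeded at 1 × 10⁵ cells/cm², serum-starved overnight, then exposed in serum-free medium for 30 min to 3 h; 0.1% DMSO vehicle; 75 ng/mL EGF for 30 min as positive control. Whole-cell lysates (20 μg/lane) on 10% SDS-PAGE, blotted for phospho-ERK1 (Thr202/Tyr204), phospho-ERK2 (Thr185/Tyr187) and total ERK1/2, chemiluminescent detection.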

In series [10] the test system is RAW264.7. In words: Induction of ROS generation in mouse RAW264.7 cells at 10 to 50 uM after 2 hrs by flow cytometric analysis. The series is classed as functional, cell-based. A digest of the protocol:
as §3

Series [11] addresses Mitogen-activated protein kinase 8 (Mus musculus) (UniProt Q91Y86). The series can be described thus: Activation of JNK1 in mouse RAW264.7 cells assessed as phosphorylation at Thr183/Tyr185 at 50 uM after 30 mins to 4 hrs by Western blotting analysis. It counts as cell-based. To be noted: TDE = time-dependent effect. In outline: (§5)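 Serum-starved RAW264.7 cells exposed in serum-free medium for 30 min to 4 h; 5 μM anisomycin for 30 min as positive control. Whole-cell lysates (30 μg/lane) blotted for JNKs dually phosphorylated at Thr183/Tyr185 and total JNKs, chemiluminescent detection.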

Series [12] addresses Mitogen-activated protein kinase 1 and 3 (ERK2 and ERK1) (Mus musculus) (UniProt P63085+Q63844). The series can be described thus: Activation of ERK1/2 in mouse RAW264.7 cells assessed as phosphorylation at 50 uM up to 3 hrs by Western blotting analysis. It counts as cell-based. A digest of the protocol:
as §4

For series [13], the target named is T1, Nuclear factor erythroid 2-related factor 2 (Mus musculus). In words: Activation of Nrf2 in mouse RAW264.7 cells assessed as induction of Hmox1 mRNA expression at 50 uM after 6 hrs by real-time PCR analysis in presence of SB203580. It counts as cell-based. In outline:
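Pretreatment 30 min with 0.1% DMSO, 15 μM PD98059, 15 μM SB203580 or 30 μM SP600125, then 50 μM agent for 6 h in serum-free medium. Hmox1 mRNA by TaqMan qPCR normalized to Gapdh, given as percent of agent-induced expression; mean ± SD of three experiments.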

Series [14] has as its target Mitogen-activated protein kinase 9/10 (Mus musculus) (UniProt Q9WTU6+Q61831). In words: Activation of JNK2/3 in mouse RAW264.7 cells assessed as phosphorylation at 50 uM after 30 mins to 4 hrs by Western blotting analysis. The series is classed as cell-based. To be noted: TDE = time-dependent effect. In outline:
as §5

The source made the active and inactive calls. No cut-off for these calls is given here.

Sequence of Mitogen-activated protein kinase 1 (Mus musculus) (P63085 whole entry): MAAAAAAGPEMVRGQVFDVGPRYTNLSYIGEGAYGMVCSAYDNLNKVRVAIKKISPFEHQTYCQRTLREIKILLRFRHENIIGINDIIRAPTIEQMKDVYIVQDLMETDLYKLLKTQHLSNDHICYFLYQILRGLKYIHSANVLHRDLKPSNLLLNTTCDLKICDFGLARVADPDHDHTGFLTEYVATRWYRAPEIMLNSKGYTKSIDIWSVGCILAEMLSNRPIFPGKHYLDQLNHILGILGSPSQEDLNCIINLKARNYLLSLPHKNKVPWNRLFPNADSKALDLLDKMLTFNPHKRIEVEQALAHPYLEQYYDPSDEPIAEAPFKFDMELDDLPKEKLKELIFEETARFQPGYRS
Sequence of Mitogen-activated protein kinase 1 and 3 (ERK2 and ERK1) (Mus musculus) (P63085 whole entry, looked up): as the sequence (P63085 whole entry) above
Sequence of Mitogen-activated protein kinase 1 and 3 (ERK2 and ERK1) (Mus musculus) (Q63844 whole entry, looked up): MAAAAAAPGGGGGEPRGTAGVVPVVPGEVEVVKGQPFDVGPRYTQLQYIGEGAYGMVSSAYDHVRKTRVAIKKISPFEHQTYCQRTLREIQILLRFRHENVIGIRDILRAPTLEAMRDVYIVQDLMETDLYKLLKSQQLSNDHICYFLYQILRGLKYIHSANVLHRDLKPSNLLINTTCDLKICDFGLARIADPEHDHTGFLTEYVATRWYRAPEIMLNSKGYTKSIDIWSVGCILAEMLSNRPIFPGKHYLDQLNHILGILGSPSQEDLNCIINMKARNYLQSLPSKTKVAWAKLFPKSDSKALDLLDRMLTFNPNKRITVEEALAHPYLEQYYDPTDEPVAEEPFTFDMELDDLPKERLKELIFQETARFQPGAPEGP
Sequence of Mitogen-activated protein kinase 8 (Mus musculus) (Q91Y86 whole entry): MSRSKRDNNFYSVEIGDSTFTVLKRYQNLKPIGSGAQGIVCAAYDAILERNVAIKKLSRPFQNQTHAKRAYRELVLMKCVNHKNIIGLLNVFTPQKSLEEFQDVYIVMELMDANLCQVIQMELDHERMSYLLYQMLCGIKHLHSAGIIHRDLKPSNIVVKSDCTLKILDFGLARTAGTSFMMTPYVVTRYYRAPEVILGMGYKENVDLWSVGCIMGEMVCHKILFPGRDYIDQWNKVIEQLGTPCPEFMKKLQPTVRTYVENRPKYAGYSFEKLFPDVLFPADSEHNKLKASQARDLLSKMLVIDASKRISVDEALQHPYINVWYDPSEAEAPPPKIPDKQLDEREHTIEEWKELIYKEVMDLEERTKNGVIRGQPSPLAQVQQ
Sequence of Mitogen-activated protein kinase 9/10 (Mus musculus) (Q61831 whole entry, looked up): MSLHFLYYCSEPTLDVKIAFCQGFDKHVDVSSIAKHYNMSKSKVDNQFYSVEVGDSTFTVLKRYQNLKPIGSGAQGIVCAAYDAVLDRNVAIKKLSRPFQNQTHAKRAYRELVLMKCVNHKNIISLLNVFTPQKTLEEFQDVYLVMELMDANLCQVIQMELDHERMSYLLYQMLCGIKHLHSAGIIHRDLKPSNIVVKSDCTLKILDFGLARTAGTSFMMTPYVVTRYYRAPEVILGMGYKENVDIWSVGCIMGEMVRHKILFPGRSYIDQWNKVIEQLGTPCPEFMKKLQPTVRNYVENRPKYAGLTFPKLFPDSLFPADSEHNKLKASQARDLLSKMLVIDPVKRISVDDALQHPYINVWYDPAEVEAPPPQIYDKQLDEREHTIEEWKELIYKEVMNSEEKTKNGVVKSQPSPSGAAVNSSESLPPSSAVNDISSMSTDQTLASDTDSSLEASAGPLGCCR
Sequence of Mitogen-activated protein kinase 9/10 (Mus musculus) (Q9WTU6 whole entry, looked up): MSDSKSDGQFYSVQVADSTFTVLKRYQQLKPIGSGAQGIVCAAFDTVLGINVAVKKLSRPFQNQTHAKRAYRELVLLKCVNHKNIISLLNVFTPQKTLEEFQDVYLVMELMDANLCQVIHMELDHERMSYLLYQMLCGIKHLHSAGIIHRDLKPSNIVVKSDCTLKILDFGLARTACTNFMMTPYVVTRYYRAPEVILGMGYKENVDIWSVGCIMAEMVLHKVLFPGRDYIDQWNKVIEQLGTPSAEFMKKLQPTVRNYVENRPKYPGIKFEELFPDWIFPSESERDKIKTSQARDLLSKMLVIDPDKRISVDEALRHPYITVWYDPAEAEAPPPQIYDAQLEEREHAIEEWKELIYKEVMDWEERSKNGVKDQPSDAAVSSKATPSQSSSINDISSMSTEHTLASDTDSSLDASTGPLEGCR

Consider `O=C(Oc1cc(O)c2c(c1)O[C@H](c1ccc(O)c(O)c1)[C@@H](O)C2=O)c1cc(O)c(O)c(O)c1`, for which the Activity result in series [1] is “tde”; in series [2], “Dose-dependent effect”; in the series on RAW264.7 [7], 29%; in [11], “tde”; in series [14], “tde”. Further, the Drug uptake in the series on RAW264.7 [3] came to 1.03 nmol; in the series on RAW264.7 [6] it was 85%. Also, the Drug metabolism result in [4] is recorded as “Not Active”. Besides, in series [5], the fold change (FC) turned out to be 1.1. Further, the outcome (in [8]; in [9]; in the series on RAW264.7 [10]) was Active. Besides, the result in series [12] and in series [13] was inactive.
